Laboratory results from ChEMBL document CHEMBL1828551, “Synthesis, biochemical and molecular modelling studies of antiproliferative azetidinones causing microtubule disruption and mitotic catastrophe” (Eur J Med Chem, 2011).
Activity calls are given as the source filed them. No cut-off for these calls is given here.

Columns and labels:
[1] = tested on: MDA-MB-231; assay: Antiproliferative activity against ER-independent human MDA-MB-231 cells assessed as cell death at 10 uM after 72 hrs by LDH assay
[2] = tested on: MCF7; assay: Antiproliferative activity against ER expressing human MCF7 cells after 72 hrs by MTT assay; assay type: functional, cell-based; details: MCF7, 72 h
Method in brief: (§1)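 Cells seeded at 2.5×10^4 cells/mL, held 24 h at 37°C, then dosed from ethanol stocks over 1 nM–100 μM for 72 h; vehicle 1% v/v ethanol. MTT added to 1 mg/mL final, 2 h in dark at 37°C, DMSO solubilisation 20 min RT, absorbance read. Viability set relative to untreated controls; IC50 from % viability vs concentration. Triplicate wells, ≥3 experiments, mean ± SEM. MCF-7 grown in MEM with 10% FBS, 2 mM glutamine and 1% non-essential amino acids; MDA-MB-231 grown in DMEM with 10% FBS and 2 mM glutamine.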

[3] = tested on: MDA-MB-231; assay: Antiproliferative activity against ER-independent human MDA-MB-231 cells after 72 hrs by MTT assay; assay type: functional, cell-based; details: MDA-MB-231, 72 h
Method in brief: as §1

[4] = tested on: MCF7; assay: Cell cycle arrest in human MCF7 cells assessed as accumulation at S phase at 500 nM after 48 hrs by propidium iodide staining based flow cytometric analysis (reference value: 8.77+/-0.9%); assay type: functional
[5] = organism: Bos taurus; assay: Inhibition of bovine tubulin polymerization at 10 uM after 60 mins by spectrophotometric analysis
Method in brief: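 Purified bovine brain tubulin in G-PEM buffer (80 mM PIPES pH 6.9, 0.5 mM MgCl2, 1 mM EGTA, 1 mM GTP, 10.2% glycerol) was mixed with drug at 10 μM or 1% ethanol vehicle. Assembly was started by warming from 4 to 37°C and turbidity read at 340 nm every 30 s for 60 min at 37°C. Run in triplicate.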

[6] = tested on: MCF7; assay: Effect on microtubule network in human MCF7 cells assessed as microtubule depolymerization at 500 nM after 16 hrs by confocal microscopic analysis; assay type: functional, cell-based
Method in brief: (§2)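 MCF-7 cells seeded at 1×10^5 per well on chamber glass slides, exposed 16 h (vehicle 1% v/v ethanol). Permeabilised with 0.1% Triton X-100 in PBS, fixed in methanol 30 min at -20°C, blocked in 5% BSA. Stained with DM1A anti-tubulin (1:20, 1 h RT), then FITC rabbit anti-mouse (1:200, 1 h RT). Mounted with DAPI and imaged by confocal microscopy; three separate experiments.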

[7] = tested on: MCF7; assay: Cell cycle arrest in human MCF7 cells assessed as accumulation at G1 phase at 500 nM after 48 hrs by propidium iodide staining based flow cytometric analysis (reference value: 60.22+/-3.1%); assay type: functional
[8] = tested on: MCF7; assay: Cell cycle arrest in human MCF7 cells assessed as accumulation at G2/M phase at 500 nM after 48 hrs by propidium iodide staining based flow cytometric analysis (reference value: 52.02+/-5.9%); assay type: functional
[9] = tested on: MCF7; assay: Antimitotic activity in human MCF7 cells assessed as mitotic catastrophe at 500 nM after 16 hrs using DAPI staining based immunofluorescence analysis; assay type: functional, cell-based
Method in brief: as §2

[10] = tested on: MCF7; assay: Cell cycle arrest in human MCF7 cells assessed as appearance of polyploidy at 500 nM after 48 hrs by propidium iodide staining based flow cytometric analysis (reference value: 8.33+/-2.5%); assay type: functional
[11] = tested on: MCF7; assay: Cell cycle arrest in human MCF7 cells assessed as accumulation at sub-G1 phase at 500 nM after 48 hrs by propidium iodide staining based flow cytometric analysis (reference value: 1.65+/-0.38%); assay type: functional
[12] = tested on: MCF7; assay: Antiproliferative activity against ER expressing human MCF7 cells assessed as cell death at 10 uM after 72 hrs by LDH assay
[13] = tested on: MCF7; assay: Cell cycle arrest in human MCF7 cells assessed as accumulation at G1 phase at 100 nM after 48 hrs by propidium iodide staining based flow cytometric analysis (reference value: 60.22+/-3.1%); assay type: functional
[14] = tested on: MCF7; assay: Cell cycle arrest in human MCF7 cells assessed as accumulation at sub-G1 phase at 100 nM after 48 hrs by propidium iodide staining based flow cytometric analysis (reference value: 1.65+/-0.38%); assay type: functional
[15] = tested on: MCF7; assay: Cell cycle arrest in human MCF7 cells assessed as accumulation at G2/M phase at 100 nM after 48 hrs by propidium iodide staining based flow cytometric analysis (reference value: 52.02+/-5.9%); assay type: functional
[16] = tested on: MCF7; assay: Cell cycle arrest in human MCF7 cells assessed as accumulation at S phase at 100 nM after 48 hrs by propidium iodide staining based flow cytometric analysis (reference value: 8.77+/-0.9%); assay type: functional
[17] = tested on: MCF7; assay: Cell cycle arrest in human MCF7 cells assessed as appearance of polyploidy at 100 nM after 48 hrs by propidium iodide staining based flow cytometric analysis (reference value: 8.33+/-2.5%); assay type: functional
[18] = tested on: MCF7; assay: Antimitotic activity in human MCF7 cells assessed as mitotic catastrophe at 100 nM after 16 hrs using DAPI staining based immunofluorescence analysis; assay type: functional, cell-based
Method in brief: as §2

[19] = tested on: MCF7; assay: Effect on microtubule network in human MCF7 cells assessed as microtubule depolymerization at 100 nM after 16 hrs by confocal microscopic analysis; assay type: functional, cell-based
Method in brief: as §2

Row | Structure (SMILES) | Activity [1] [%] | IC50 [2] [µM] | IC50 [3] [µM] | also measured
1 | COc1cc(N2C(=O)[C@H](c3ccccc3)[C@H]2c2ccc(OC)c(OC)c2OC)cc(OC)c1OC | 6.1 | 1.12 | 1.96 | –
2 | COc1cc(N2C(=O)C(c3ccccc3)C2(c2ccccc2)c2ccccc2)cc(OC)c1OC (stereo unspecified) | – | 3.84 | – | –
3 | COc1ccc(C2(c3ccccc3)C(c3ccccc3)C(=O)N2c2cc(OC)c(OC)c(OC)c2)cc1 (stereo unspecified) | – | 0.43 | – | –
4 | COc1ccc(C2(c3ccc(OC)cc3)C(c3ccccc3)C(=O)N2c2cc(OC)c(OC)c(OC)c2)cc1 (stereo unspecified) | – | 0.64 | – | –
5 | CCOc1ccc([C@@H]2[C@@H](c3ccccc3)C(=O)N2c2cc(OC)c(OC)c(OC)c2)cc1 (relative stereo) | 5.4 | 0.22 | 0.83 | Activity [4]: 9.49%; inhibition [5]: Active; Activity [6]: Active; Activity [7]: 21.18%; Activity [8]: 47.53%; Activity [9]: Active; Activity [10]: 7.4%; Activity [11]: 13.97%
6 | COc1cc(N2C(=O)[C@H](c3ccccc3)[C@H]2c2ccc(F)cc2)cc(OC)c1OC (relative stereo) | 0 | 0.35 | 1.14 | –
7 | COc1cc(N2C(=O)[C@H](c3ccccc3)[C@H]2c2ccc(N(C)C)cc2)cc(OC)c1OC (relative stereo) | – | 0.85 | 5.66 | Activity [12]: 10.4%
8 | COc1cc(OC)c([C@@H]2[C@@H](c3ccccc3)C(=O)N2c2cc(OC)c(OC)c(OC)c2)c(OC)c1 (relative stereo) | 0 | 18.7 | 5.74 | –
9 | COc1cc([C@@H]2[C@@H](c3ccccc3)C(=O)N2c2cc(OC)c(OC)c(OC)c2)cc(OC)c1OC (relative stereo) | 0 | 69.8 | 65.6 | –
10 | COc1cc(OC)c([C@@H]2[C@@H](c3ccccc3)C(=O)N2c2cc(OC)c(OC)c(OC)c2)cc1OC (relative stereo) | 0 | 46.9 | 38.9 | –
11 | COc1ccc([C@@H]2[C@@H](c3ccccc3)C(=O)N2c2cc(OC)c(OC)c(OC)c2)cc1OC (relative stereo) | 0 | 0.46 | 0.53 | Activity [12]: 3%
12 | COc1ccc([C@@H]2[C@@H](c3ccccc3)C(=O)N2c2cc(OC)c(OC)c(OC)c2)cc1Br (relative stereo) | – | 1.42 | – | –
13 | COc1cc(N2C(=O)[C@H](c3ccccc3)[C@H]2c2ccc3ccccc3c2)cc(OC)c1OC (relative stereo) | – | 0.44 | – | –
14 | COc1ccc(/C=C/[C@@H]2[C@@H](c3ccccc3)C(=O)N2c2cc(OC)c(OC)c(OC)c2)cc1 (relative stereo) | – | 1.99 | – | –
15 | COc1ccc([C@@H]2[C@@H](c3ccccc3)C(=O)N2Cc2cc(OC)c(OC)c(OC)c2)cc1 (relative stereo) | – | 38.6 | – | –
16 | COc1ccc(/C=C\c2cc(OC)c(OC)c(OC)c2)cc1O [COMBRETASTATIN A4] | 4.3 | 0.005 | – | inhibition [5]: Active; Activity [13]: 23.57%; Activity [14]: 9.43%; Activity [15]: 52.02%; Activity [12]: 5.5%; Activity [16]: 10.66%; Activity [17]: 8.36%; Activity [18]: Active; Activity [19]: Active
